Legend:
MCF7 = assay: Cytotoxicity against human MCF7 cells assessed as reduction in cell viability at 100 uM measured after 48 hrs by WST-1 assay; format: toxicity, cell-based; conditions: mcf7, 48 h
Procedure, shortened: (§1)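 Cells kept at 37 °C in humidified 5% CO2, adherent lines under 10 passages, suspension lines under 20, exponential phase. Seeded at 1–50 × 10^3 cells per well, settled overnight, then a single 48 h exposure at 100 μM final. WST-1 read at 440 nm. Proliferation given as % of 0.1% DMSO mock control, mean of three independent experiments.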

MOLT-4 = assay: Cytotoxicity against human MOLT-4 cells assessed as reduction in cell viability at 100 uM measured after 48 hrs by WST-1 assay; format: toxicity, cell-based; conditions: molt-4, 48 h; procedure, shortened: as §1
Jurkat = assay: Cytotoxicity against human Jurkat cells assessed as reduction in cell viability at 100 uM measured after 48 hrs by WST-1 assay; format: toxicity, cell-based; procedure, shortened: as §1
MRC5 = assay: Cytotoxicity against human MRC5 cells assessed as reduction in cell viability at 100 uM measured after 48 hrs by WST-1 assay; format: toxicity, cell-based; conditions: mrc5, 48 h; procedure, shortened: as §1
SAOS-2 = assay: Cytotoxicity against human SAOS-2 cells assessed as reduction in cell viability at 100 uM measured after 48 hrs by WST-1 assay; format: toxicity, cell-based; conditions: saos-2, 48 h; procedure, shortened: as §1
[1] = Cytotoxicity against human PBMC assessed as optimal non-toxic concentration required to show >=90 to 100% cell viability measured after 48 hrs by MTS assay; format: toxicity, cell-based; conditions: read-out: Activity
Procedure, shortened: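 PBMCs from a healthy donor were isolated on Histopaque-1077 and cultured in RPMI 1640 with 20% inactivated FBS. About 5×10^4 cells per well were exposed 48 h at 37 °C, 5% CO2 to 10–1000 μM. MTS was added 4 h before reading at 490 nm, blank subtracted, untreated control set to 100%. Concentration taken as viability ≥90% and not below control (P 0.05), mean of ≥3 measurements.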

HT-29 = assay: Cytotoxicity against human HT-29 cells assessed as reduction in cell viability at 100 uM measured after 48 hrs by WST-1 assay; format: toxicity, cell-based; conditions: ht-29, 48 h; procedure, shortened: as §1
Blood = assay: Radioprotective activity against 3 Gy gamma radiation-induced DNA damage in human whole blood assessed as reduction in number of dicentric chromosomes per cell by measuring radioprotection factor at 1000 uM preincubated for 1 hr followed by 3 Gy gamma irradiation and measured after 48 hrs by giemsa staining based microscopic analysis relative to control; format: functional; conditions: time 49 hrs
Procedure, shortened: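 Heparinized whole blood from healthy male donors, 60 min compound pre-exposure, then single 3 Gy 60Co gamma dose at 0.6 Gy/min. After 30 min at 37 °C, cultured in RPMI 1640 with 20% FBS and 2% PHA. Colcemid 0.25 μg/ml added at 48 h, harvest at 50 h, KCl hypotonic, methanol:acetic acid fixation, 5% Giemsa. Automated metaphase scoring. RF = […].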

PANC-1 = assay: Cytotoxicity against human PANC-1 cells assessed as reduction in cell viability at 100 uM measured after 48 hrs by WST-1 assay; format: toxicity, cell-based; conditions: panc-1, 48 h; procedure, shortened: as §1
A549 = assay: Cytotoxicity against human A549 cells assessed as reduction in cell viability at 100 uM measured after 48 hrs by WST-1 assay; format: toxicity, cell-based; conditions: a549, 48 h; procedure, shortened: as §1
[2] = Cytotoxicity against human PBMC assessed as reduction in cell viability at 20 uM measured after 48 hrs by MTS assay; format: toxicity, cell-based
Procedure, shortened: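 PBMCs isolated from whole blood of a healthy donor by Histopaque-1077 density centrifugation, cultured in RPMI 1640 GlutaMAX with 20% inactivated FBS and penicillin/streptomycin. About 5×10^4 cells/well exposed to 10–1000 μM for 48 h at 37 °C, 5% CO2. MTS added 4 h before reading absorbance at 490 nm, cell-free medium blank subtracted. Untreated control set as 100%; mean of ≥3 independent measurements.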

| Compound | Activity (MCF7) | Activity (MOLT-4) | Activity (Jurkat) | Activity (MRC5) | Activity (SAOS-2) | MNTC at 48 h [1] | Activity (HT-29) | PI (Blood) | Activity (PANC-1) | Activity (A549) | Activity [2] |
| --- | --- | --- | --- | --- | --- | --- | --- | --- | --- | --- | --- |
| OCCN1CCN(CC(O)COc2ccc(F)cc2)CC1 (stereo not drawn) | Non-Toxic | Non-Toxic | Non-Toxic | Non-Toxic | Non-Toxic | 1000 µM | Non-Toxic | 1.53 | Non-Toxic | Non-Toxic | – |
| NCCCNCCSP(=O)(O)O [AMIFOSTINE] | – | – | – | – | – | 10 µM | – | – | – | – | Toxic |
| COc1ccc(OCC(O)CN2CCN(CCO)CC2)c([N+](=O)[O-])c1 (stereo not drawn) | Non-Toxic | Non-Toxic | Non-Toxic | Non-Toxic | Non-Toxic | 500 µM | Non-Toxic | – | Non-Toxic | Non-Toxic | – |
| OCCN1CCN(CC(O)COc2ccc(Oc3ccc(F)cc3)cc2)CC1 (stereo not drawn) | Toxic | Toxic | Toxic | Toxic | Toxic | – | Toxic | – | Toxic | Toxic | – |
| O=[N+]([O-])c1ccc(OCC(O)CN2CCN(CCO)CC2)c(F)c1 (stereo not drawn) | Non-Toxic | Non-Toxic | Non-Toxic | Non-Toxic | Non-Toxic | 500 µM | Non-Toxic | – | Non-Toxic | Non-Toxic | – |
| OCCN1CCN(CC(O)COc2cccc(Cl)c2)CC1 (stereo not drawn) | Non-Toxic | Non-Toxic | Non-Toxic | Non-Toxic | Non-Toxic | 500 µM | Non-Toxic | – | Non-Toxic | Non-Toxic | – |
| OCCN1CCN(CC(O)COc2cc(Cl)c(Cl)cc2Cl)CC1 (stereo not drawn) | Toxic | Toxic | Toxic | Toxic | Toxic | – | Toxic | – | Toxic | Toxic | – |
| COc1cc([N+](=O)[O-])ccc1OCC(O)CN1CCN(CCO)CC1 (stereo not drawn) | Non-Toxic | Non-Toxic | Non-Toxic | Non-Toxic | Non-Toxic | 500 µM | Non-Toxic | – | Non-Toxic | Non-Toxic | – |
| O=[N+]([O-])c1cc(OCC(O)CN2CCN(CCO)CC2)ccc1Cl (stereo not drawn) | Non-Toxic | Non-Toxic | Non-Toxic | Non-Toxic | Non-Toxic | 200 µM | Non-Toxic | – | Non-Toxic | Non-Toxic | – |

Reference: ChEMBL document CHEMBL5584326, “Second-generation piperazine derivatives as promising radiation countermeasures” (RSC Med Chem, 2024)
